19 compounds from ChEMBL document CHEMBL4004846, “Synthesis and antitrypanosomal activities of novel pyridylchalcones” (Eur J Med Chem, 2017) can be followed below.

For series [1], the system named is Leishmania donovani. In words: Antileishmanial activity against Leishmania donovani HU3 amastigote forms infected in CD-1 mouse macrophages at 10 uM after 2 to 3 days by Giemsa staining based microscopic method relative to control. Format: functional.
The nature of series [2]: Selectivity index, ratio of IC50 for human KB cells to IC50 for Trypanosoma brucei rhodesiense STIB900. It counts as toxicity. The note with it: read-out: Ratio IC50. Put shortly:
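SI is calculated as the KB-cell IC50 divided by the T. b. rhodesiense STIB900 IC50.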

Series [3] deals with Trypanosoma brucei rhodesiense. In words: Antitrypanosomal activity against Trypanosoma brucei rhodesiense STIB900 after 72 hrs by Alamar blue assay. Format: functional. As to conditions: STIB900, 72 h. In outline: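 T. b. rhodesiense STIB 900 bloodstream forms (1 x 10³ per well) incubated with 3-fold serial drug dilutions from DMSO stocks (20 mM) diluted in medium, 37°C, 5% CO2, 72 h, in triplicate. Drug-free controls and medium-only blanks were included. Alamar Blue was then added for 2-4 h and fluorescence read at ex 530/em 580 nm. IC50 is the mean of two independent experiments.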

Another series concerns KB. The experiment in a line: Cytotoxicity against human KB cells after 72 hrs by Alamar blue assay. It counts as cell-based. In outline: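 Human nasopharyngeal carcinoma KB cells were grown in RPMI 1640 with 10% heat-inactivated foetal calf serum at 37°C and 5% CO2. Monolayers were exposed to compounds for 72 h. Alamar Blue was then added for 2-4 h and fluorescence read at 530/580 nm. IC50 was derived by sigmoidal regression from the mean of two independent triplicate experiments.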

For series [4], the system named is Leishmania donovani. In words: Antileishmanial activity against Leishmania donovani HU3 amastigote forms infected in CD-1 mouse macrophages at 30 uM after 2 to 3 days by Giemsa staining based microscopic method relative to control. It counts as functional.

pIC50: −log10 of the molar value. Active and inactive are the calls of the source. The rule behind the calls is not given here.

Take `COc1ccccc1C(=O)/C=C/c1cccnc1`: the outcome with Leishmania donovani [1] was inactive. In series [2], the selectivity ratio came out at 20. The pIC50 in series [3] was 5.94; in the series with KB, 4.64.

As for `COc1ccc(C(=O)/C=C/c2cccnc2)cc1OC`, the result in the series on Leishmania donovani [1] was inactive. Also, the selectivity ratio in series [2] was 24. Further, the pIC50 is 6.01 in series [3] and 4.64 in the series with KB.

As to `O=C(/C=C/c1cccnc1)c1ccccc1`, the outcome in the series with Leishmania donovani [1] was inactive. Besides, the selectivity ratio in series [2] stood at 11. Further, the pIC50 in series [3] was 6.14; in the series with KB, 5.11.

Consider `O=C(/C=C/c1cccnc1)c1ccc2c(c1)OCO2`, for which the outcome in the series on Leishmania donovani [1] was inactive. The selectivity ratio in series [2] was determined as 12. Also, the pIC50 in series [3] was 5.32; in the series on KB it was 4.23.

Take `COc1cccc(C(=O)/C=C/c2cccnc2)c1`: the result with Leishmania donovani [1] was inactive. In addition, the selectivity ratio in series [2] came to 6. Further, the pIC50 in series [3] is 6.39; in the series with KB it was 5.64.

On to `O=C(/C=C/c1cccnc1)c1cccc(Br)c1`, for which the result with Leishmania donovani [1] was inactive. Besides, the selectivity ratio in series [2] turned out to be 47. The pIC50 was 6.54 in series [3] and 4.87 in the series on KB. This compound also had an inhibition at 30 µM with Leishmania donovani [4] of 39.7%.

Take `O=C(/C=C/c1cccnc1)c1ccc(F)c(F)c1`: the result in the series with Leishmania donovani [1] was inactive. The selectivity ratio in series [2] was 29. In addition, the pIC50 in series [3] is 6.14; with KB, 4.68.

`O=C(CC(CC(=O)c1cccc(Br)c1)c1cccnc1)c1cccc(Br)c1`: in the series on Leishmania donovani [1], the result was inactive. In addition, the selectivity ratio in series [2] is 15. For the same compound, the pIC50 in series [3] was 4.91; with KB, 3.74.

As for `O=C(/C=C/c1cccnc1)c1cccnc1`, in the series with Leishmania donovani [1], the outcome was inactive. For the same compound, the selectivity ratio in series [2] was determined as 17. For the same compound, the values for the pIC50 (in series [3]; in the series on KB) were 5.99 and 4.77, respectively.

Regarding `COc1ccc(C(=O)/C=C/c2cccnc2)cc1`, the outcome in the series with Leishmania donovani [1] was inactive. The selectivity ratio in series [2] was found to be 23. The pIC50 in series [3] was 6.03; in the series on KB, 4.66.

Regarding `O=C(/C=C/c1cccc(Br)c1)c1cccnc1`, in the series with Leishmania donovani [1], the result was inactive. For the same compound, the selectivity ratio in series [2] is 63. Moreover, the negative logarithm of the IC50 (pIC50) in series [3] is 6.16; in the series on KB, 4.36.

On to `O=C(/C=C/c1ccccn1)c1cccc(Br)c1`, for which the result with Leishmania donovani [1] was inactive. In series [2], the selectivity ratio was found to be 37. Also, the figures for the negative logarithm of the IC50 (pIC50) (in series [3]; in the series with KB) were 6.40 and 4.83, respectively.

`O=C(/C=C/c1cccnc1)c1cccc(Cl)c1`: in the series with Leishmania donovani [1], the outcome was inactive. Besides, in series [2], the selectivity ratio was determined as 21. Also, the pIC50 in series [3] was 6.21; in the series with KB, 4.90. In the series on Leishmania donovani [4], testing at 30 µM gave an inhibition of 2.7%.

Consider `O=C(/C=C/c1ccncc1)c1cccc(Br)c1`, for which the result in the series on Leishmania donovani [1] was inactive. In addition, the selectivity ratio in series [2] was determined as 36. Further, the pIC50 in series [3] was 6.19; with KB, 4.63.

Compound `COc1cc([C@@H]2c3cc4c(cc3[C@H](O)[C@H]3COC(=O)[C@H]23)OCO4)cc(OC)c1OC` [PODOFILOX] showed a pIC50 in the series on KB of 7.24.

Turning to `O=C(/C=C/c1cccnc1)c1ccc(Br)cc1`, the outcome in the series with Leishmania donovani [1] was inactive. Also, the selectivity ratio in series [2] is 23. Also, the pIC50 was 6.47 in series [3] and 5.10 in the series with KB. Further, in the series with Leishmania donovani [4], the inhibition at 30 µM stood at 11.6%.

As for `O=C(/C=C/c1ccccc1)c1cccc(Br)c1`, the result in the series on Leishmania donovani [1] was inactive. The selectivity ratio in series [2] was determined as 19. Besides, the pIC50 is 6.02 in series [3] and 4.74 with KB. Further, testing at 30 µM in the series on Leishmania donovani [4] gave an inhibition of 13.8%.

As to `O=C(/C=C/c1cccnc1)c1cccc(O)c1`, the outcome with Leishmania donovani [1] was inactive. Besides, in series [2], the selectivity ratio came to 19. Moreover, the pIC50 in series [3] was 5.94; with KB it was 4.66.

With `O=C(/C=C/c1cccnc1)c1ccccc1Br`, in the series on Leishmania donovani [1], the result was inactive. In series [2], the selectivity ratio is greater than 8. The pIC50 was 4.42 in series [3] and less than 3.52 with KB.
